Measurements published in ChEMBL document CHEMBL1149086, “Antimalarial and antitumor evaluation of novel C-10 non-acetal dimers of 10beta-(2-hydroxyethyl)deoxoartemisinin” (J Med Chem, 2004).

Columns and labels:
LOX IMVI = experiment: Concentration required to achieve total growth inhibition against melanoma LOX IMVI cell line; format: functional; conditions: Homo sapiens
MCF7 [1] = experiment: Concentration required to achieve total growth inhibition against breast MCF-7 cancer cell line; format: functional; conditions: Homo sapiens
MCF7 [2] = experiment: Concentration of the drug required to achieve 50% cytotoxicity against breast MCF-7 cancer cell line; format: cell-based; conditions: human
Malme-3M [3] = experiment: inhibition against melanoma MALME-3M cell line; format: functional; conditions: Homo sapiens
Malme-3M [4] = experiment: Concentration of the drug required to achieve 50% cytotoxicity against melanoma MALME-3M cell line; format: cell-based; conditions: human
MOLT-4 [5] = experiment: Concentration required to achieve total growth inhibition against leukemia MOLT-4 cell line; format: functional; conditions: Homo sapiens
Malme-3M [6] = experiment: Concentration required to achieve total growth inhibition against melanoma MALME-3M cell line; format: functional; conditions: Homo sapiens
MOLT-4 [7] = experiment: Concentration of the drug required to achieve 50% cytotoxicity against leukemia MOLT-4 cell line; format: functional; conditions: Homo sapiens, read-out: LC50 (the source's name)
NCI/ADR-RES [8] = experiment: inhibition against breast NCI/ ADR-RES cancer cell line; format: functional; conditions: Homo sapiens
NCI/ADR-RES [9] = experiment: Concentration of the drug required to achieve 50% cytotoxicity against breast NCI/ ADR-RES cancer cell line; format: cell-based; conditions: human
NCI/ADR-RES [10] = experiment: Concentration required to achieve total growth inhibition against breast NCI/ ADR-RES cancer cell line; format: functional; conditions: Homo sapiens
PC-3 [11] = experiment: Concentration of the drug required to achieve 50% cytotoxicity against prostate PC-3 cell line; format: cell-based; conditions: human
PC-3 [12] = experiment: inhibition against prostate PC-3 cell line; format: functional; conditions: Homo sapiens
Plasmodium falciparum = experiment: In vitro antimalarial activity against Plasmodium falciparum HB3 by [3H]hypoxanthine uptake; format: functional, organism-based
PC-3 [13] = experiment: Concentration required to achieve total growth inhibition against prostate PC-3 cell line; format: functional; conditions: Homo sapiens
RPMI-8226 [14] = experiment: Concentration of the drug required to achieve 50% cytotoxicity against leukemia RPMI-8226 cell line; format: functional; conditions: Homo sapiens, read-out: LC50 (the source's name)
RPMI-8226 [15] = experiment: Concentration required to achieve total growth inhibition against leukemia RPMI-8226 cell line; format: functional; conditions: Homo sapiens
SW-620 [16] = experiment: inhibition against colon SW-620 cancer cell line; format: functional; conditions: Homo sapiens
SW-620 [17] = experiment: Concentration of the drug required to achieve 50% cytotoxicity against colon SW-620 cancer cell line; format: cell-based; conditions: human
SR [18] = experiment: inhibition against leukemia SR cell line; format: functional; conditions: Homo sapiens
SR [19] = experiment: Concentration of the drug required to achieve 50% cytotoxicity against leukemia SR cell line; format: functional; conditions: Homo sapiens, read-out: LC50 (the source's name)
SR [20] = experiment: Concentration required to achieve total growth inhibition against leukemia SR cell line; format: functional; conditions: Homo sapiens
SW-620 [21] = experiment: Concentration required to achieve total growth inhibition against colon SW-620 cancer cell line; format: functional; conditions: Homo sapiens
SK-MEL-5 [22] = experiment: inhibition against melanoma SK-MEL-5 cell line; format: functional; conditions: Homo sapiens
SK-MEL-5 [23] = experiment: Concentration required to achieve total growth inhibition against melanoma SK-MEL-5 cell line; format: functional; conditions: Homo sapiens
[24] = Concentration of the drug required to achieve 50% cytotoxicity against leukemia CCRF-CEM cell line; format: functional; conditions: Homo sapiens, read-out: LC50 (the source's name)
T47D [25] = experiment: inhibition against breast T-47D cancer cell line; format: functional; conditions: Homo sapiens
T47D [26] = experiment: Concentration of the drug required to achieve 50% cytotoxicity against breast T-47D cancer cell line; format: cell-based; conditions: human
T47D [27] = experiment: Concentration required to achieve total growth inhibition against breast T-47D cancer cell line; format: functional; conditions: Homo sapiens
UACC-62 [28] = experiment: inhibition against melanoma UACC-62 cell line; format: functional; conditions: Homo sapiens
UACC-62 [29] = experiment: Concentration of the drug required to achieve 50% cytotoxicity against melanoma UACC-62 cell line; format: cell-based; conditions: human
UACC-62 [30] = experiment: Concentration required to achieve total growth inhibition against melanoma UACC-62 cell line; format: functional; conditions: Homo sapiens
HL-60 = experiment: Inhibitory concentration against HL60 cells; format: functional, cell-based; conditions: Homo sapiens
Procedure, shortened: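 HL60 (2.5 × 10⁴/well) or Jurkat (1 × 10⁵/well) in RPMI-1640 with 10% FBS and 1% L-glutamine, 5% CO2, 37 °C. Exposed to 10⁻¹⁰–10⁻⁴ M for 72 h, final DMSO below 0.5% v/v. [3H]-thymidine (0.5 μCi) added for the final 24 h. Incorporation counted by β-scintillation.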

SK-MEL-5 [31] = experiment: Concentration of the drug required to achieve 50% cytotoxicity against melanoma SK-MEL-5 cell line; format: cell-based; conditions: human
RPMI-8226 [32] = experiment: inhibition against leukemia RPMI-8226 cell line; format: functional; conditions: Homo sapiens
K562 = experiment: inhibition against leukemia K-562 cell line; format: functional; conditions: Homo sapiens
MCF7 [33] = experiment: inhibition against breast MCF-7 cancer cell line; format: functional; conditions: Homo sapiens

SMILES: C[C@H]1[C@@H](CCOP(=O)(OCC[C@H]2O[C@@H]3OC4(C)CC[C@H]5[C@H](C)CC[C@@H]([C@H]2C)[C@@]35OO4)Oc2ccccc2)O[C@@H]2OC3(C)CC[C@H]4[C@H](C)CC[C@@H]1[C@@]24OO3 (single isomer, unassigned)
- TGI (LOX IMVI): 15.6 µM
- TGI (MCF7 [1]): > 100 µM
- LC50 (MCF7 [2]): > 100 µM
- GI50 (Malme-3M [3]): 0.194 µM
- LC50 (Malme-3M [4]): > 100 µM
- TGI (MOLT-4 [5]): 11.9 µM
- TGI (Malme-3M [6]): 30.8 µM
- CC50 (MOLT-4 [7]): > 100 µM
- GI50 (NCI/ADR-RES [8]): 0.5 µM
- LC50 (NCI/ADR-RES [9]): > 100 µM
- TGI (NCI/ADR-RES [10]): 45.2 µM
- LC50 (PC-3 [11]): > 100 µM
- GI50 (PC-3 [12]): < 0.01 µM
- IC50 (Plasmodium falciparum): 0.00018 µM
- TGI (PC-3 [13]): 65.5 µM
- CC50 (RPMI-8226 [14]): > 100 µM
- TGI (RPMI-8226 [15]): 0.01 µM
- GI50 (SW-620 [16]): < 0.01 µM
- LC50 (SW-620 [17]): > 100 µM
- GI50 (SR [18]): < 0.01 µM
- CC50 (SR [19]): > 100 µM
- TGI (SR [20]): 0.263 µM
- TGI (SW-620 [21]): 100 µM
- GI50 (SK-MEL-5 [22]): 0.013 µM
- TGI (SK-MEL-5 [23]): 2.25 µM
- CC50 [24]: > 100 µM
- GI50 (T47D [25]): 0.0256 µM
- LC50 (T47D [26]): > 100 µM
- TGI (T47D [27]): < 10 µM
- GI50 (UACC-62 [28]): 0.0753 µM
- LC50 (UACC-62 [29]): > 100 µM
- TGI (UACC-62 [30]): 21.8 µM
- IC50 (HL-60): 0.241 µM
- LC50 (SK-MEL-5 [31]): > 100 µM
- GI50 (RPMI-8226 [32]): < 0.01 µM
- GI50 (K562): < 0.01 µM
- GI50 (MCF7 [33]): 0.106 µM
